Measurements: PMC4902274 (Hypertension, 2014)
One block for each molecule: values may come before it.

Columns and labels:
[1] = tested on: SH-SY5Y cells; test: Intracellular calcium / calcium influx in SH-SY5Y cells; type: cell-based, human; settings: for inhibition of prorenin-induced calcium influx: 1 μmol/L inhibitor
[2] = tested on: PRR; settings: cited from earlier work
[3] = tested on: hypertensive RA mice; settings: systemic enalapril; cited from earlier work
[4] = tested on: DOCA-salt hypertensive mice; type: in vivo, mouse; settings: losartan 3 mmol/L, 10-minute icv infusion, n=5
How it was run: (§1)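 Test compound, scrambled peptide (1 mmol/L, control) or losartan was infused intracerebroventricularly over 10 minutes into hypertensive mice. BP was traced in real time before, during and after the infusion. The read-out was change in mean arterial pressure (ΔMAP).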

[5] = tested on: normotensive SHAM mice; test: Acute intracerebroventricular infusion, BP in normotensive SHAM mice; type: in vivo, mouse; settings: icv PRO20 1 mmol/L or losartan 3 mmol/L, n=4
[6] = tested on: ERK-1/2 phosphorylation, Neuro-2A cells; test: ERK-1/2 phosphorylation in Neuro-2A cells; type: cell-based, mouse
How it was run: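 Neuro-2A cells were kept in serum-free medium overnight, then pretreated with losartan 10 μmol/L for 30 minutes. They were then exposed for 15 minutes to prorenin (4 nmol/L), HRP (1 μmol/L) or test peptide (1 μmol/L). Total and phosphorylated ERK-1/2 were measured by Western blot. PRR knockdown cells were transfected with AAV-PRR-shRNA for 3 days.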

[7] = tested on: prorenin-induced hypertension, C57Bl/6J mice; settings: cited from earlier work
[8] = tested on: hypertensive RA mice; test: Acute intracerebroventricular infusion, BP in renin-angiotensinogen; type: in vivo, mouse; settings: losartan 3 mmol/L, 10-minute icv infusion, n=4
How it was run: as §1

[9] = tested on: DOCA-salt hypertension, mice; settings: icv infusion of losartan; cited from earlier work
[10] = tested on: ERK-1/2; settings: cited from earlier work
[11] = tested on: diabetic hypertensive rats; settings: cited from earlier work
[12] = tested on: diabetic nephropathy; settings: cited from earlier work
[13] = tested on: prorenin; settings: cited from earlier work
[14] = tested on: spontaneously hypertensive rats; settings: cited from earlier work
[15] = target: (pro)renin receptor (PRR), human brain (Homo sapiens, UniProt O75787); test: PRO20-FITC fluorescence binding to human brain sections; settings: PRO20-FITC 1 nmol/L, unlabeled human prorenin 1 μmol/L, human PVN
Chain of (pro)renin receptor (PRR), human brain (O75787 17-350): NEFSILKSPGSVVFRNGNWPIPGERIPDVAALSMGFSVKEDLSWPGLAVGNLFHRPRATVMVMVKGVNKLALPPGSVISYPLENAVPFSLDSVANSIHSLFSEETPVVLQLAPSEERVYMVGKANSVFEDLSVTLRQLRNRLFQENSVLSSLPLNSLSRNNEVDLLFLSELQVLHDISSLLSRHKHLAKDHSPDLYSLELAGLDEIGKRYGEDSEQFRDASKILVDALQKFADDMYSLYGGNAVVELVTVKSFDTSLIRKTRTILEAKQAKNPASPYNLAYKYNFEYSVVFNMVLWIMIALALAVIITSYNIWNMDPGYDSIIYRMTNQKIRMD
How it was run: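 Human PVN sections were incubated with FITC-labelled test peptide, 1 nmol/L with or without unlabelled human prorenin 1 μmol/L. For a concentration series (0.2, 0.5, 1, 2, 5 nmol/L), n=5–6 per concentration. Nuclei were stained with DAPI. Relative fluorescence units were total fluorescence density minus background in each image.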

[16] = tested on: plasminogen-activator inhibitor 1 release; settings: prorenin 4 nmol/L; cited from earlier work
[17] = target: (pro)renin receptor (PRR), mouse brain (Mus musculus, UniProt Q9CYN9); test: PRO20-FITC fluorescence binding to mouse brain sections; settings: PRO20-FITC 5 nmol/L, unlabeled mouse prorenin 1 μmol/L, mouse PVN
Chain of (pro)renin receptor (PRR), mouse brain (Q9CYN9 18-350): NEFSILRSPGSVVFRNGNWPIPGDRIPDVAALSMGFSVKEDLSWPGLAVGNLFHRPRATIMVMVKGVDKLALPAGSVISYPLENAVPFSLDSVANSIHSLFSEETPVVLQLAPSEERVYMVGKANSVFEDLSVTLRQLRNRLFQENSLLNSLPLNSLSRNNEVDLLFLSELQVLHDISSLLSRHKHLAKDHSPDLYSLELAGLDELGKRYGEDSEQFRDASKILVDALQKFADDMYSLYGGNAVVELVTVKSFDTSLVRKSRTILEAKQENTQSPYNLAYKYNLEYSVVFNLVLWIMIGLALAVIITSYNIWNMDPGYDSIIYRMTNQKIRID
How it was run: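 Mouse PVN sections were incubated with FITC-labelled test peptide, 5 nmol/L with or without unlabelled mouse prorenin 1 μmol/L. For a concentration series (1, 2, 5, 10, 20 nmol/L), n=5–6 per concentration. PVN from neuron-specific PRR-knockout mice was also examined. Nuclei were stained with DAPI. Relative fluorescence units were total fluorescence density minus background per image.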

[18] = tested on: prorenin-induced hypertension, C57Bl/6J mice; test: Pressor response to acute intracerebroventricular infusion of mouse prorenin; type: in vivo; settings: mouse prorenin 2.4 μmol/L + scrambled peptide 100 μmol/L, 3 μL/min for 10 minutes, icv
[19] = human prorenin 4 nmol/L, n=7–11/group

Molecule: Nc1ncnc2c1ncn2[C@@H]1O[C@H](COP(=O)(O)OP(=O)(O)OP(=O)(O)O)[C@@H](O)[C@H]1O [ATP]
intracellular calcium in SH-SY5Y cells ([1]; ATP 1 μmol/L, Fluo-4-AM, n=7–11/group): increased intracellular calcium

Molecule: COCCCOc1cc(C[C@@H](C[C@H](N)[C@@H](O)C[C@H](C(=O)NCC(C)(C)C(N)=O)C(C)C)C(C)C)ccc1OC [aliskiren]
effect on renin or prorenin binding to the PRR [2]: does not alter renin or prorenin binding to the PRR

Molecule: C[C@H](CS)C(=O)N1CCC[C@H]1C(=O)O [captopril]
inhibition of prorenin-induced calcium influx [1, 19]: completely blocked

Molecule: CCOC(=O)[C@H](CCc1ccccc1)N[C@@H](C)C(=O)N1CCC[C@H]1C(=O)O [enalapril]
effect on BP in RA mice, systemic [3]: did not normalize BP

Molecule: CCCCc1nc(Cl)c(CO)n1Cc1ccc(-c2ccccc2-c2nn[nH]n2)cc1 [losartan]
effect on mean arterial BP (MAP) [4]: reduced mean arterial BP | effect on MAP in normotensive mice [5]: did not alter MAP | inhibition of prorenin-induced ERK-1/2 phosphorylation ([6]; losartan, prorenin): partially blocked | effect on prorenin-induced hypertension ([7]; icv infusion of losartan): abolishes prorenin-induced hypertension | inhibition of prorenin-induced calcium influx [1, 19]: completely blocked | inhibition of Ang II-induced intracellular calcium increase ([1]; losartan 1 μmol/L vs Ang II 10 nmol/L, n=7–11/group): blocked | effect on mean arterial BP (MAP) [8]: reduced mean arterial BP | effect on development of DOCA-salt hypertension [9]: totally prevents the development of DOCA-salt hypertension

Molecule: Ang II: major bioactive peptide of the RAS
intracellular calcium in SH-SY5Y cells ([1]; Ang II 10 nmol/L, Fluo-4-AM, n=7–11/group): increased intracellular calcium levels

Molecule: RILLKKMPSV [HRP]
phosphorylated ERK-1/2 levels, peptide alone ([6]; PRO20 or HRP alone, 1 μmol/L, 15 minutes, losartan 10 μmol/L): unaffected | inhibition of binding of prorenin to the PRR [2]: no direct inhibitory effect on the binding of prorenin to the PRR | ERK-1/2 phosphorylation in the retina [10]: increases phosphorylation of extracellular signal–regulated protein kinase 1 and 2 | effect on beneficial effects of aliskiren on vascular dysfunction [11]: counteracts the beneficial effects of aliskiren | effect on diabetic nephropathy in rats ([12]; development): prevent the development of diabetic nephropathy in rats without affecting hyperglycemia | effect on established diabetic nephropathy in rats ([12]; established): induce regression of established diabetic nephropathy | conformational change and nonproteolytic activation of prorenin on binding to PRR [13]: inhibits the conformational change and nonproteolytic activation of prorenin | effect on cardiac fibrosis [14]: attenuates the development of cardiac fibrosis

inhibition of PRO20-FITC binding by unlabeled prorenin [15]: eliminated PRO20-FITC binding
B1: human prorenin: unlabeled human prorenin (protein, UniProt P00797 24-406, looked up)
pro-form: LPTDTTTFKRIFLKRMPSIRESLKERGVDMARLGPEWSQPMKRLTLGNTTSSVILTNYMDTQYYGEIGIGTPPQTFKVVFDTGSSNVWVPSSKCSRLYTACVYHKLFDASDSSSYKHNGTELTLRYSTGTVSGFLSQDIITVGGITVTQMFGEVTEMPALPFMLAEFDGVVGMGFIEQAIGRVTPIFDNIISQGVLKEDVFSFYYNRDSENSQSLGGQIVLGGSDPQHYEGNFHYINLIKTGVWQIQMKGVSVGSSTLLCEDGCLALVDTGASYISGSTSSIEKLMEALGAKKRLFDYVVKCNEGPTLPDISFHLGGKEYTLTSADYVFQESYSSKKLCTLAIHAMDIPPPTGPTWALGATFIRKFYTEFDRRNNRIGFALAR
modifications: pro-form
intracellular calcium in SH-SY5Y cells [1, 19]: increased neuronal intracellular calcium | calcium influx induced relative to Ang II ([1]; human prorenin vs Ang II, SH-SY5Y cells): to a degree similar to that of Ang II

B2: prorenin: prorenin; species not stated at the place (protein, UniProt P00797 24-406, looked up)
pro-form: LPTDTTTFKRIFLKRMPSIRESLKERGVDMARLGPEWSQPMKRLTLGNTTSSVILTNYMDTQYYGEIGIGTPPQTFKVVFDTGSSNVWVPSSKCSRLYTACVYHKLFDASDSSSYKHNGTELTLRYSTGTVSGFLSQDIITVGGITVTQMFGEVTEMPALPFMLAEFDGVVGMGFIEQAIGRVTPIFDNIISQGVLKEDVFSFYYNRDSENSQSLGGQIVLGGSDPQHYEGNFHYINLIKTGVWQIQMKGVSVGSSTLLCEDGCLALVDTGASYISGSTSSIEKLMEALGAKKRLFDYVVKCNEGPTLPDISFHLGGKEYTLTSADYVFQESYSSKKLCTLAIHAMDIPPPTGPTWALGATFIRKFYTEFDRRNNRIGFALAR
modifications: pro-form
ERK-1/2 phosphorylation ([6]; prorenin alone, serum-free medium): markedly increased ERK-1/2 phosphorylation | Ang II-dependent plasminogen-activator inhibitor 1 release [16]: increased Ang II–dependent plasminogen-activator inhibitor 1 release

inhibition of PRO20-FITC binding by unlabeled prorenin [17]: completely blocked
B3: mouse prorenin: unlabeled mouse prorenin (protein, UniProt P06281 22-402, looked up)
pro-form: LPTRTATFERIPLKKMPSVREILEERGVDMTRLSAEWGVFTKRPSLTNLTSPVVLTNYLNTQYYGEIGIGTPPQTFKVIFDTGSANLWVPSTKCSRLYLACGIHSLYESSDSSSYMENGSDFTIHYGSGRVKGFLSQDSVTVGGITVTQTFGEVTELPLIPFMLAKFDGVLGMGFPAQAVGGVTPVFDHILSQGVLKEEVFSVYYNRGSHLLGGEVVLGGSDPQHYQGNFHYVSISKTDSWQITMKGVSVGSSTLLCEEGCAVVVDTGSSFISAPTSSLKLIMQALGAKEKRIEEYVVNCSQVPTLPDISFDLGGRAYTLSSTDYVLQYPNRRDKLCTLALHAMDIPPPTGPVWVLGATFIRKFYTEFDRHNNRIGFALAR
modifications: pro-form
BP during intracerebroventricular infusion of prorenin [18]: induced a rapid increase in BP | BP in conscious wild-type mice ([7]; icv mouse prorenin 2.4 μmol/L, conscious wild-type C57Bl/6J mice): increases BP
